Reference: ChEMBL document CHEMBL1764953, “Discovery of orally active carboxylic acid derivatives of 2-phenyl-5-trifluoromethyloxazole-4-carboxamide as potent diacylglycerol acyltransferase-1 inhibitors for the potential treatment of obesity and diabetes” (J Med Chem, 2011)
Calls of active or inactive are those of the source. The calls are words filed in the database; no cut-off is given here.

Tests used:
Rattus norvegicus [1] = experiment: Antidiabetic activity in diet-induced obese Sprague-Dawley rat assessed as decrease in glucose excursion at 0.3 mg/kg, po administered once daily for 3 weeks by OGTT; type: functional, organism-based; parameters: dose 0.3 mg/kg
Procedure, shortened: (§1)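 Male Sprague-Dawley DIO rats (n = 10/group), 550–650 g, reverse light/dark cycle, high fat diet from 7 weeks of age; dosed po once daily in Klucel suspension.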

Rattus norvegicus [2] = experiment: Antidiabetic activity in diet-induced obese Sprague-Dawley rat assessed as decrease in glucose excursion at 3 mg/kg, po administered once daily for 3 weeks by OGTT; type: functional; parameters: scale not given: the % may be the effect or the level left; procedure, shortened: as §1
Rattus norvegicus [3] = experiment: Antiobesity activity in diet-induced obese rat assessed as decrease in food intake at 1 mg/kg, po administered once daily for 3 weeks; type: functional; parameters: scale not given: the % may be the effect or the level left
Procedure, shortened: (§2)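 Male DIO rats, 19 weeks old, on high fat diet for 12 weeks, dosed po once daily with Klucel (hydroxypropyl cellulose) suspension for 22 days; 10 rats per group. Body weight followed throughout; daily food intake recorded on days 1–3, 8, 9, 15 and 16, values averaged per group.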

[4] = Cmax in diet-induced obese rat at 3 mg/kg, po administered once daily for 3 weeks; type: ADME, organism-based; parameters: dose 3 mg/kg, route oral; details: in vivo
Rattus norvegicus [5] = experiment: Antiobesity activity in diet-induced obese rat assessed as reduction in body weight gain at 1 mg/kg, po administered once daily for 3 weeks; type: functional; parameters: scale not given: the % may be the effect or the level left; procedure, shortened: as §2
Rattus norvegicus [6] = experiment: Antiobesity activity in diet-induced obese rat assessed as reduction in body weight gain at 0.3 mg/kg, po administered once daily for 3 weeks; type: functional; parameters: scale not given: the % may be the effect or the level left; procedure, shortened: as §2
Rattus norvegicus [7] = experiment: Antiobesity activity in diet-induced obese rat assessed as reduction in plasma triglyceride levels at 3 mg/kg, po qd after 4 hrs challenged with corn oil relative to vehicle treated control; type: functional; parameters: scale not given: the % may be the effect or the level left
Procedure, shortened: (§3)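 Male DIO rats given 3 mg/kg po once daily for 1 week, with body weight gain followed. At study end, rats were fasted 4 h and challenged with corn oil 5 mL/kg; plasma triglycerides were measured 4 h later and compared with the vehicle group.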

Rattus norvegicus [8] = experiment: Antiobesity activity in diet-induced obese rat assessed as reduction in body weight gain at 3 mg/kg, po qd; type: functional; parameters: scale not given: the % may be the effect or the level left; procedure, shortened: as §3
[9] = Oral bioavailability in Hanover Wistar rat at 10 mg/kg; type: ADME, organism-based; details: in vivo
Procedure, shortened: (§4)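 Hanover Wistar rats (n = 3) with jugular/femoral cannulae, oral gavage of a 2 mg/mL suspension in 2% Klucel LF with 0.1% Tween 80; femoral-vein sampling, EDTA plasma, acetonitrile precipitation, LC-MS/MS (5.0–5000 ng/mL), noncompartmental analysis; F relative to 5 mg/kg iv; mean of n = 3.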

[10] = Tmax in Beagle dog at 10 mg/kg, po; type: ADME, organism-based, Canis lupus familiaris; parameters: dose 10 mg/kg, route oral; details: in vivo
Procedure, shortened: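 Oral gavage to rats (jugular/femoral vein-cannulated, femoral vein blood sampling) or beagle dogs, n = 3, as a 2 mg/mL suspension in 2% Klucel LF with 0.1% Tween 80 in water. Plasma extracted by acetonitrile protein precipitation and quantified by LC-MS/MS (linear 5.0–5000 ng/mL). Noncompartmental analysis; mean of 3.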

[11] = Cmax in Hanover Wistar rat at 10 mg/kg, po by LC-MS/MS; type: ADME, organism-based; parameters: dose 10 mg/kg, route oral; details: in vivo; procedure, shortened: as §4
[12] = Volume of distribution in Beagle dog at 5 mg/kg, iv; type: ADME, organism-based, Canis lupus familiaris; parameters: dose 5 mg/kg, route intravenous; details: in vivo
[13] = Inhibition of P-glycoprotein
[14] = Volume of distribution in Hanover Wistar rat at 5 mg/kg, iv; type: ADME, organism-based; parameters: dose 5 mg/kg, route intravenous; details: in vivo
Cytochrome P450 3A4 = Cytochrome P450 3A4 (Homo sapiens, UniProt P08684); experiment: Inhibition of CYP3A4; type: ADME
Chain of Cytochrome P450 3A4 (P08684 whole entry): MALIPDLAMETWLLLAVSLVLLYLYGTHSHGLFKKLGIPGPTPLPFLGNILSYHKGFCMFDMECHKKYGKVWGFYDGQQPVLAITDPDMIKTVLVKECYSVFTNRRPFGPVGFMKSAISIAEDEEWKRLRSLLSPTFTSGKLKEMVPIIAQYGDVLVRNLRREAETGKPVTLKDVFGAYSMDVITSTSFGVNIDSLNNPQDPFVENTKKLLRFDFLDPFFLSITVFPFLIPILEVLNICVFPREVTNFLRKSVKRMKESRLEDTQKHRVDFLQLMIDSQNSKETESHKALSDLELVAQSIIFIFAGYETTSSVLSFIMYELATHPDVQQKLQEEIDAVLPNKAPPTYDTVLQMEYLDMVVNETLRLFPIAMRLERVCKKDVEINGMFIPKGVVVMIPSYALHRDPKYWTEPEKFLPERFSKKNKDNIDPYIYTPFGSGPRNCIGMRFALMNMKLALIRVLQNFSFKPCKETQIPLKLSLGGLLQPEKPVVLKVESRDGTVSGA

Cytochrome P450 2C19 = Cytochrome P450 2C19 (Homo sapiens, UniProt P33261); experiment: Inhibition of CYP2C19; type: ADME
Chain of Cytochrome P450 2C19 (P33261 whole entry): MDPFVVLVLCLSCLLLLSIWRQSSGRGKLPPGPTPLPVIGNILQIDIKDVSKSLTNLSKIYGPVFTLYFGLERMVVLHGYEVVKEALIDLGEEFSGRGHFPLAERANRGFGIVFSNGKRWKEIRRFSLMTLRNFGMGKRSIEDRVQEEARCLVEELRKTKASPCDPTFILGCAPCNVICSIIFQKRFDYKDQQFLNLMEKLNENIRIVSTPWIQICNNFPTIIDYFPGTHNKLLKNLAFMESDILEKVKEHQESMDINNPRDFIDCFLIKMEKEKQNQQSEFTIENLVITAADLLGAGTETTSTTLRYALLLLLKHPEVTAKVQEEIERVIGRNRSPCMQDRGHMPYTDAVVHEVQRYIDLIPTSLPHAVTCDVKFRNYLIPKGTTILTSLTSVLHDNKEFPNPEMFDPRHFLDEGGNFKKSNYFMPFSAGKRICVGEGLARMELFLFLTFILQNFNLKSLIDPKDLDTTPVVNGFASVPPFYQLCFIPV

Cytochrome P450 2C9 = Cytochrome P450 2C9 (Homo sapiens, UniProt P11712); experiment: Inhibition of CYP2C9; type: ADME
Chain of Cytochrome P450 2C9 (P11712 whole entry): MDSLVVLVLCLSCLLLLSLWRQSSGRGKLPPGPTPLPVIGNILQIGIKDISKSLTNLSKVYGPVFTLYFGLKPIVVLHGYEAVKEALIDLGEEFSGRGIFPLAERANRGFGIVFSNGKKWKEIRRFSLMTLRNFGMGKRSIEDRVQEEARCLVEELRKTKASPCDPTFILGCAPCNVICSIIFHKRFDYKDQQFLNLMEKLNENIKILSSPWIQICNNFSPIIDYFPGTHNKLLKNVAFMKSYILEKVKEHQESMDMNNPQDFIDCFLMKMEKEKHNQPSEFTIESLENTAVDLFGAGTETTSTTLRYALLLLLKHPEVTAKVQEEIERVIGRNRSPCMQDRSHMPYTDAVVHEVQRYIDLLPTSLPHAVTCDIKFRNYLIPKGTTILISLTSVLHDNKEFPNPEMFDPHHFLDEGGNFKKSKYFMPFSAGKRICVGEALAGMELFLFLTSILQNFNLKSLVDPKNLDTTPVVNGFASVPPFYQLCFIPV

[15] = Permeability across human Caco2 cells; type: ADME, cell-based; details: Caco-2, read-out: permeability
[16] = Lipophilicity, log D of the compound; type: physicochemical; details: octanol/water
[17] = Association constant pKa of the compound; type: physicochemical
[18] = target: T1, Diacylglycerol O-acyltransferase 2 (Homo sapiens, UniProt Q96PD7); experiment: Inhibition of human DGAT2 expressed in baculovirus infected Sf9 cells using palmitoyl-1-14C-coenzyme A by TLC assay
T1 sequence (Q96PD7 whole entry): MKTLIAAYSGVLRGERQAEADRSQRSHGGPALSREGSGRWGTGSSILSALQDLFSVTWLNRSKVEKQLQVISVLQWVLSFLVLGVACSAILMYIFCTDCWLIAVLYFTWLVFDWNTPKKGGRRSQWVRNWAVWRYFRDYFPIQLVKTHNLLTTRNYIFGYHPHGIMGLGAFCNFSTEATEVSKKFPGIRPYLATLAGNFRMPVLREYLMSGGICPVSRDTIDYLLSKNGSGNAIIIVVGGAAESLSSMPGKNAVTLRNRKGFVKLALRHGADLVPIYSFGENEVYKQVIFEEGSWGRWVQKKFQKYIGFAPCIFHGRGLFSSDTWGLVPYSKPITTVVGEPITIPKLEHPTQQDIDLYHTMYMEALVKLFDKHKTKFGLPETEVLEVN
Procedure, shortened: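 DGAT-2 membranes from baculovirus-infected Sf9 cells, diluted to 0.313 mg/mL in 50 mM Tris pH 7.5, 20 mM MgCl2, 0.25 M sucrose. Preincubated 15 min on ice with compound (0–600 μM solutions in 20% DMSO), then DAG and 8.3 μM [14C]palmitoyl-CoA solutions added; 5 min at 37 °C. Lipids extracted with chloroform/methanol, resolved by TLC, phosphoimager read-out.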

hERG = hERG (Homo sapiens, UniProt Q12809); experiment: Inhibition of human ERG-mediated current expressed in CHO cells by patch clamp method; type: cell-based; details: CHO cells expressing human ERG
Chain of hERG (Q12809 whole entry): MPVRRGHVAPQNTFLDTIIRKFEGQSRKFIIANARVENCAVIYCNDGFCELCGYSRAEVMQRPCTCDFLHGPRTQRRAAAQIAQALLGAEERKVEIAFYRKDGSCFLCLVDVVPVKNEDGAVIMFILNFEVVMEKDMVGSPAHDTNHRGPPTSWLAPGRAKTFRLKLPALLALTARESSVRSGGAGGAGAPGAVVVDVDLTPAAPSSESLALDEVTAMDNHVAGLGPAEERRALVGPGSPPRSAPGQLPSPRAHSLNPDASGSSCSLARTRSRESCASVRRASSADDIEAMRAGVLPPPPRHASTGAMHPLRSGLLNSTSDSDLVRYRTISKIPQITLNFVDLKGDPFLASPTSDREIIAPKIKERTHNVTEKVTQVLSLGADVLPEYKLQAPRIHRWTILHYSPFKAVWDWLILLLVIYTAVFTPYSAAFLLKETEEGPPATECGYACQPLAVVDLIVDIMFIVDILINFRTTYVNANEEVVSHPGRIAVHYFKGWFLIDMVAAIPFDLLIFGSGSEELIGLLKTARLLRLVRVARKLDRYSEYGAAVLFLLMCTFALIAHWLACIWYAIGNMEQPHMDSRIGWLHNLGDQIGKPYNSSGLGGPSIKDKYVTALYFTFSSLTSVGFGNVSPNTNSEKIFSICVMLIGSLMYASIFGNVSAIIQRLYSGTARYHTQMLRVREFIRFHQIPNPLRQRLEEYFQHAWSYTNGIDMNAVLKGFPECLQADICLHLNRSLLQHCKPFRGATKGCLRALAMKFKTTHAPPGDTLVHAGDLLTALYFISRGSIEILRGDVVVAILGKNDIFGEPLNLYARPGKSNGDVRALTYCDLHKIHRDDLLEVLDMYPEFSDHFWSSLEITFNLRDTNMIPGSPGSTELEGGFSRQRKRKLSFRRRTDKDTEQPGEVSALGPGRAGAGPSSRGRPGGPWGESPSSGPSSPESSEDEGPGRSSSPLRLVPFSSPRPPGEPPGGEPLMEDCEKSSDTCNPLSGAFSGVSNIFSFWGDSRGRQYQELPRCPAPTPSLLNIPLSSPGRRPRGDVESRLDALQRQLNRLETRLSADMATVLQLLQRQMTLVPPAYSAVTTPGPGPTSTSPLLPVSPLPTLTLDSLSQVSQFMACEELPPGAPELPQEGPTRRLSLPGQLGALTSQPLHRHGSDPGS
Procedure, shortened: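 hERG-transfected CHO cells on automated whole-cell patch clamp at a holding potential of −80 mV; 1 s depolarizing pulse at 0.1 Hz; tail current measured at −40 mV. Sequence: 0.3% DMSO vehicle, three ascending log-interval concentrations up to 30 μM or the solubility limit, then 1 μM E-4031. At least 3 cells per compound; data normalized to vehicle and fitted with the Hill equation.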

[19] = target: T2, Diacylglycerol O-acyltransferase 1 (Homo sapiens, UniProt O75907); experiment: Inhibition of human DGAT1 expressed in baculovirus infected insect cells after 1 hr using palmitoyl-1-14C-coenzyme A by phospholipid flashplate assay
T2 sequence (O75907 whole entry): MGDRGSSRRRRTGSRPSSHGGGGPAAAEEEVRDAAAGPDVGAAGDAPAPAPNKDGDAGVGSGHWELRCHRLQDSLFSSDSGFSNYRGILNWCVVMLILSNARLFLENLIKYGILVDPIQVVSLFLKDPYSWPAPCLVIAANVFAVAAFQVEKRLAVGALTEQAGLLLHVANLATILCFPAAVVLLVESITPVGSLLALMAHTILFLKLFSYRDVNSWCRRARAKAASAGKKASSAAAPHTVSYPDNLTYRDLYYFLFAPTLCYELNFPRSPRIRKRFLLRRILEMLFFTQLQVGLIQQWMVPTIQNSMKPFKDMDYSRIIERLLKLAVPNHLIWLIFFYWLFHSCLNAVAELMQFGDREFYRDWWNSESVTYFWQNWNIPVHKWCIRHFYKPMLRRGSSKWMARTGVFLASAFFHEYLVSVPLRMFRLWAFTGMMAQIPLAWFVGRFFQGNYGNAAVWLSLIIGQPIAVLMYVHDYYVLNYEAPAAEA

For O=C(Nc1ccc(C2CCN(C(=O)[C@H]3CC[C@H](C(=O)O)CC3)CC2)cc1)c1nc(-c2ccccc2)oc1C(F)(F)F, the Activity (Rattus norvegicus [1]) was “Active”, the Activity (Rattus norvegicus [2]) was 15% and the Activity (Rattus norvegicus [3]) was 19%. For the same molecule, the Cmax [4] was 15.1 µM, the Activity (Rattus norvegicus [5]) was 6% and the Activity (Rattus norvegicus [6]) was 5%. It also gave an Activity (Rattus norvegicus [7]) of 85%, an Activity (Rattus norvegicus [8]) of 4% and a bioavailability [9] of 73%. It also gave a Tmax [10] of 2 h, a Cmax [11] of 34.8 µM and a Vd [12] of 0.38 L/kg. For the same molecule, the inhibition [13] was “inactive”, the Vd [14] was 0.27 L/kg and the IC50 (Cytochrome P450 3A4) was over 50 µM. The IC50 (Cytochrome P450 2C19) was over 50 µM, the IC50 (Cytochrome P450 2C9) was over 50 µM and the Papp [15] was 24.5 ×10⁻⁶ cm/s. The logD [16] was 2.34, the pKa [17] was 5.78 and the IC50 [18] was over 100 µM. The IC20 (hERG) was 30 µM and the IC50 [19] was 0.057 µM.
